Compounds with a hit are over-represented: about 3.5% of the library has one in this group of screens.
MrgX1 PAM – allosterically activates human MrgX1 receptor signaling; B-score at 10 µM; AID 588675; MrgX1-HEK293, Fluo-4 calcium flux, FDSS; hits give high values; 0.63% of 310,000 active;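 active = plate-corrected calcium response at least 3 library SD above typical, normal starting fluorescence, not activating the receptor alone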;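 note: compound read alongside a low EC10 to EC30 dose of BAM8-22 agonist; peak minus trough fluorescence over baseline measured at the second addition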
Target sequence (Q96LB2 whole entry, looked up): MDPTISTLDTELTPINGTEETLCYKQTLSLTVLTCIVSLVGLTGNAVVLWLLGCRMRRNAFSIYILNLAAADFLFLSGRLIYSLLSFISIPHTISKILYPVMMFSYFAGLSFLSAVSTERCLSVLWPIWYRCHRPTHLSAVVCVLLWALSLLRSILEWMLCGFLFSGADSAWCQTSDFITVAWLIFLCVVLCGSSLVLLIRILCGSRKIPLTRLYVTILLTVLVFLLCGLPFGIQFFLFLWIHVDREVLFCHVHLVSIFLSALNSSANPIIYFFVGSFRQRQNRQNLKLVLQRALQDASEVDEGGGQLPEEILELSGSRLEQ
RGS4 block – inhibitors of human RGS4 | AID 463165 | 0.45% of 310,000 active | B-score at 10 µM | HEK293 M3R/RGS4 inducible, Fluo-4 calcium flux; hits give high values; triggered by carbachol at its EC20;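 active = B-score, a plate-corrected calcium signal, over three deviations above library mean, with baseline fluorescence within five deviations of library mean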;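 note: RGS4 expression induced by doxycycline in cells with stable M3 receptor; B-score is computed from the integrated fluorescence ratio over baseline after carbachol; higher B-score means a larger calcium signal and so more RGS4 inhibition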
Target sequence (P49798 whole entry, looked up): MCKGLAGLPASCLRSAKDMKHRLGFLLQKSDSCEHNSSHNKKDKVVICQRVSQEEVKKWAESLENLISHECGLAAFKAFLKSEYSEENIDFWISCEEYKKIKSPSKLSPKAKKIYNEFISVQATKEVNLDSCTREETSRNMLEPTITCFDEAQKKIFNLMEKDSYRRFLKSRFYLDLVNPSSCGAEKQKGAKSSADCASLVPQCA
MrgX1 antag – antagonists of human MrgX1 receptor; Q96LB2; MRGX1-HEK293 calcium flux, Fluo-4, BAM8-22 antagonism; hits give low values; B-score at 10 µM; 1.3% of 310,000 active;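 active = calcium-response B-score plate-corrected more than 3 library SD below zero, starting fluorescence within 5 deviations, no agonist response on first addition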;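 note: peak minus trough fluorescence over baseline after final BAM8-22 challenge near maximal dose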
MrgX1 agonist – agonists of human MrgX1 receptor; Q96LB2; MrgX1-HEK293 cells, Fluo-4 calcium fluorescence, agonist mode; hits give high values; B-score at 10 µM; 0.44% of 310,000 active; AID 588627;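 active = calcium response B-score plate-corrected fluorescence ratio at least 3 library SD, with starting fluorescence B-score inside 5 SD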
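Material: MrgX1-expressing HEK293 cells / Dosing: compound as first of three additions / Incubation: overnight seeding, then 1 h dark dye loading / Signal: Fluo-4 NW calcium fluorescence / Evaluation: B-scored fluorescence response ratio / Benchmarks: positive and negative control wells on each plate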
RGS4 pot – RGS4 potentiation or activation; 0.92% of 310,000 active; HEK293 M3R/inducible RGS4, carbachol calcium flux Fluo4; hits give low values; AID 463111; B-score at 10 µM;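 active = B-score of the integrated calcium signal more than 4 SD below the library mean, with starting fluorescence not abnormally high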;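 note: negative B-score means reduced calcium response which marks RGS4 activation or potentiation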
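test system = M3R-expressing HEK293 line, RGS4 induced by doxycycline | probe or stimulus = carbachol at ECmax as muscarinic agonist stimulus | timing = dye loading 30 min 37 °C, buffer rest 30 min RT | signal = calcium dye Fluo4 fluorescence | evaluation = B score from integrated fluorescence ratio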
MrgX1 ant reconf – reconfirmed antagonist of human MrgX1 receptor signaling; shares compounds with MrgX1 antag; MrgX1-HEK293, BAM8-22 calcium flux, Fluo-4; hits give low values; remaining BAM8-22 calcium response % of control (hits give low values), % at 10 µM; 19% of 2,300 active; AID 602420;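 active = remaining agonist calcium response no higher than 100% minus 3 SD of agonist-only control wells, with starting fluorescence near control levels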;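 note: agonist BAM8-22 given at a near maximal EC90 to ECmax level; peak minus minimum fluorescence divided by baseline after agonist addition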
HEK293 Ca flux – activity in parental HEK293 cells lacking MrgX1. shares compounds with MrgX1 antag. Fluo-4 calcium fluorescence, FDSS. fluorescence ratio F(max-min)/F0 at 10 µM. 2% of 4,000 active;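 active = duplicate-averaged calcium fluorescence ratio at least three times the standard deviation of buffer wells, a nonspecific response in parental cells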
HEK293 Ca counter – counter-screen for MrgX1 allosteric activators: effect in parental HEK293 cells. shares compounds with MrgX1 antag. parental HEK293 calcium flux, Fluo-4 fluorescence ratio; hits give high values. fluorescence ratio F(max-min)/F0 at 10 µM. 0.4% of 4,000 active;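 active = calcium fluorescence ratio, averaged over duplicates, at least 3 SD of the buffer-well ratio, meaning a nonspecific response in receptor-free cells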;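 note: untransfected parental HEK293 lacking MrgX1 used as counterscreen for MrgX1 allosteric activators; fluorescence change taken during the second addition on a kinetic imager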
HEK293 Ca cntr2 – MrgX1 activator counter-screen hit in parental HEK293 cells | 8.7% of 4,000 active | AID 624115 | shares compounds with MrgX1 antag | Fluo-4 calcium fluorescence (FDSS); hits give high values | fluorescence ratio F(max-min)/F0 at 10 µM;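 active = calcium fluorescence ratio at least three times the spread of buffer wells, meaning a non-specific response in parental cells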
Large screens that a line does not name were inactive (follow-up assays come after a bar, where shown).

Oc1c(Br)cc(Br)cc1C=Nc1cccc2ncccc12	MrgX1 antag -7.06 | MrgX1 ant reconf 82.6% | HEK293 Ca flux inactive | HEK293 Ca counter inactive | HEK293 Ca cntr2 inactive
O=C(Nc1ccccc1)c1ccc2nc(-c3ccco3)c(-c3ccco3)nc2c1	MrgX1 antag -4.6 | MrgX1 ant reconf 79% | HEK293 Ca flux inactive | HEK293 Ca counter inactive | HEK293 Ca cntr2 inactive
Cc1ccc([N+](=O)[O-])cc1S(=O)(=O)NCCc1c(C)[nH]c2c(C)cccc12	none
CCOC(=O)C1=C(CC)Nc2ccccc2N=C1NC(=O)Nc1ccc(Cl)c(Cl)c1	MrgX1 antag -6.1 | MrgX1 ant reconf 50% | HEK293 Ca flux inactive | HEK293 Ca counter inactive | HEK293 Ca cntr2 inactive
Cc1ccc(S(=O)(=O)N2CCCC2C(=O)NC2CCCCC2)cc1 (centres undefined)	MrgX1 antag -14 | MrgX1 ant reconf inactive | HEK293 Ca flux inactive | HEK293 Ca counter inactive | HEK293 Ca cntr2 inactive
CCSc1nnc(NC(=O)c2cc3c(s2)CCCC3)s1	none
CCNc1nc(NCC)n2c(SCC(=O)Nc3ccccc3Cl)nnc2n1	MrgX1 antag -8.6 | MrgX1 ant reconf inactive | HEK293 Ca flux inactive | HEK293 Ca counter inactive | HEK293 Ca cntr2 inactive
CN(C)S(=O)(=O)c1ccc(C(=O)Nc2cccc(S(=O)(=O)NC3=NCCC3)c2)cc1	none
Cc1[nH]n(-c2ccccc2)c(=O)c1C=Nc1cnc2ccccc2c1	none
Cc1oc(-c2ccccc2)nc1C(=O)Nc1nccs1	MrgX1 antag -5.7 | MrgX1 ant reconf inactive | HEK293 Ca flux inactive | HEK293 Ca counter inactive | HEK293 Ca cntr2 inactive
CCc1ccc(S(=O)(=O)Nc2ccc(O)c3c(=O)cc(-c4ccccc4Cl)oc23)cc1	none
O=C(Cn1c(C(F)(F)F)nc2ccccc21)Nc1ccccc1N1CCOCC1	MrgX1 antag -9.3 | MrgX1 ant reconf inactive | HEK293 Ca flux inactive | HEK293 Ca counter inactive | HEK293 Ca cntr2 inactive
COc1cc(NS(=O)(=O)c2ccc(F)cc2)c(OC)cc1NC(=O)C1CC1	none (no result: MrgX1 PAM, MrgX1 antag, MrgX1 agonist)
COc1ccccc1NC(=O)CNC(=O)c1ccc(F)cc1	none
COc1ccc(-c2cc(C(F)(F)F)n3ncc(C(=O)N4CCCCC4c4cccnc4)c3n2)cc1 (centres undefined)	MrgX1 antag -5.79 | MrgX1 ant reconf inactive | HEK293 Ca flux inactive | HEK293 Ca counter inactive | HEK293 Ca cntr2 inactive
O=C(COc1ccc(Cl)cc1)NCCc1ccccn1	MrgX1 antag -5.2 | MrgX1 ant reconf 85% | HEK293 Ca flux inactive | HEK293 Ca counter inactive | HEK293 Ca cntr2 inactive
O=C(Cn1nc(C(F)(F)F)cc1C1CC1)Nc1ccccc1F	MrgX1 antag -5.1 | MrgX1 ant reconf inactive | HEK293 Ca flux inactive | HEK293 Ca counter inactive | HEK293 Ca cntr2 inactive
COc1ccc(OC)c(NCc2nnc(-c3ccccc3)o2)c1	none
CC(=O)Nc1ccc(NC(=O)CCc2nc3sc4c(c3c(=O)[nH]2)CCCC4)cc1	MrgX1 antag -4.56 | MrgX1 ant reconf inactive | HEK293 Ca flux inactive | HEK293 Ca counter inactive | HEK293 Ca cntr2 inactive
COc1ccc(OCC(=O)N2c3ccccc3CCc3ccccc32)cc1	none
COC(=O)COc1c(/C=C\c2nc(O)c([N+](=O)[O-])c(=O)[nH]2)cccc1OC	none
COc1cc(OC)c(C=O)c(OC(=O)N2CCOCC2)c1	none
O=C(c1cccc2c1C(=O)N(Cc1cccnc1)C2)N1CCN(c2ccccc2)CC1	none
O=C(COC(=O)c1ccccc1NS(=O)(=O)c1cccs1)NCC12CC3CC(CC(C3)C1)C2	none
COc1ccc2c(c1)oc(=O)c1c3ccccc3[nH]c21	none (no result: MrgX1 PAM, MrgX1 antag, MrgX1 agonist)
CCCNC(=O)c1ccc2nc(-c3ccccc3)c(-c3ccccc3)nc2c1	MrgX1 antag -5.3 | MrgX1 ant reconf inactive | HEK293 Ca flux inactive | HEK293 Ca counter inactive | HEK293 Ca cntr2 inactive
CCO[C@@H]1OC(C(=O)Nc2ccccc2)=C[C@H](c2ccc(Br)cc2)[C@H]1CCCO	MrgX1 antag -10 | MrgX1 ant reconf inactive | HEK293 Ca flux inactive | HEK293 Ca counter inactive | HEK293 Ca cntr2 inactive
Cc1ccc(S(=O)(=O)N(C)C)cc1NC(=O)Cn1c(CN2CCOCC2)nc2ccccc2c1=O	MrgX1 antag -4.95 | MrgX1 ant reconf inactive | HEK293 Ca flux inactive | HEK293 Ca counter inactive | HEK293 Ca cntr2 inactive
COc1cc(CN2CCc3ccccc3C2)cc([N+](=O)[O-])c1O	none
CCCNC(=O)N1CCC(C(=O)c2cccc(F)c2)CC1	MrgX1 antag -4.86 | MrgX1 ant reconf inactive | HEK293 Ca flux inactive | HEK293 Ca counter inactive | HEK293 Ca cntr2 inactive
N#CCSc1nnc(C2CCCCC2)n1Cc1ccccc1	MrgX1 antag -7.1 | MrgX1 ant reconf inactive | HEK293 Ca flux inactive | HEK293 Ca counter inactive | HEK293 Ca cntr2 inactive
CCc1nnc2sc(-c3ccc(NC(=O)c4ccco4)cc3)nn12	MrgX1 antag -8.07 | MrgX1 ant reconf inactive | HEK293 Ca flux inactive | HEK293 Ca counter inactive | HEK293 Ca cntr2 inactive
CCCN1C2CCCC1CC(NC(=S)Nc1cc(C)cc(C)c1)C2 (centres undefined)	MrgX1 antag -6 | MrgX1 ant reconf inactive | HEK293 Ca flux inactive | HEK293 Ca counter inactive | HEK293 Ca cntr2 inactive
O=C(Nc1nc(-c2ccccc2)cs1)c1ccc(=O)[nH]c1	MrgX1 antag -4.8 | MrgX1 ant reconf inactive | HEK293 Ca flux inactive | HEK293 Ca counter inactive | HEK293 Ca cntr2 inactive
CCC(=O)Nc1ccccc1C(=O)OCC(=O)c1ccc2ccccc2c1	MrgX1 antag -6.3 | MrgX1 ant reconf inactive | HEK293 Ca flux inactive | HEK293 Ca counter inactive | HEK293 Ca cntr2 inactive
O=C(Nc1ncc([N+](=O)[O-])s1)c1ccc2c(c1)OCO2	none
O=C(CSc1nc(C2CCCCC2)nc2ccccc12)N1CCCC1	none
O=c1cc(-c2ccccc2)nc(/C=C/c2ccccc2)[nH]1	none
CC1CC1C(=O)N(C)CC(=O)Nc1ccc(Cl)c(C(F)(F)F)c1 (centres undefined)	none
COC(=O)Cc1c[nH]c2cccc(OCC(O)CN(Cc3ccccc3)C(C)C)c12 (centres undefined)	none
O=C(O)c1ccc(-n2c(=O)c3ccccc3c3ccccc3c2=O)cc1	MrgX1 antag -6.3 | MrgX1 ant reconf inactive | HEK293 Ca flux inactive | HEK293 Ca counter inactive | HEK293 Ca cntr2 inactive

Bioassay records deposited in PubChem BioAssay by Johns Hopkins Ion Channel Center.
